Data set [1] concerns Mus musculus. Description: Hepatotoxicity in BALB/c mouse assessed as liver ALT level at 0.5 to 14.8 mg/kg, ip administered twice a week for 3 weeks measured after 72 hrs of last dose. Details: dose 0.5-14.8 mg/kg, route intraperitoneal. In kind it is toxicity, organism-based. As to conditions: in vivo. A digest of the protocol: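 Male 6-week-old Balb/c mice dosed ip in PBS twice weekly for 3 weeks: 0.7–23 mg/kg (four levels) or 0.5–14.6/14.8 mg/kg. Killed 72 h after final dose. Plasma from cardiac-puncture blood, ALT on clinical bioanalyzer. Errors are SD.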

Data set [2] in a line: Reduction in PTEN mRNA expression in mouse bEND.3 cells after 24 hrs by qRT-PCR analysis. In kind it is functional, cell-based. As to conditions: for IC50: BEND3, 24 h. The method in brief:
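bEnd.3 cells in DMEM/10% FBS, seeded at 1 × 10^4 cells/well the day before. Transfected 4 h at 37 °C with Lipofectin 3 μg/mL in OptiMEM, eight 1:2 dilutions (40 nM to 312.5 pM), then refed with complete medium for 24 h. PTEN RNA by qRT-PCR, normalized to cyclophilin A, as % untreated control. Triplicate plates. IC50 from sigmoidal fit, top 100%, bottom 0%.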
A general note: In qPCR the cycle at which signal appears reflects the starting amount.

In data set [3] the test system is Mus musculus. Description: Reduction in PTEN mRNA expression in ip dosed BALB/c mouse liver administered twice a week for 3 weeks measured after 72 hrs of last dose by RT-PCR analysis. In kind it is functional. The method in brief: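 Male Balb/c mice, 6-week-old, ASO in PBS ip twice weekly for 3 weeks, four dose levels. Killed 72 h after last dose. Liver homogenized in guanidine isothiocyanate buffer, RNA column-purified. PTEN RNA by fluorescence qRT-PCR, normalized to cyclophilin A. Errors are SD.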

Data set [4] deals with Mus musculus. Description: Toxicity in BALB/c mouse assessed as effect on liver weight at 0.5 to 14.8 mg/kg, ip administered twice a week for 3 weeks measured after 72 hrs of last dose. In kind it is organism-based. The following applies: in vivo. Also noted: dose 0.5-14.8 mg/kg, route intraperitoneal. A digest of the protocol:
(§1)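 Male Balb/c mice, ip ASO in PBS twice weekly for 3 weeks at four dose levels. Body weight recorded before each dose. Killed 3 days after last dose. Organ weights normalized to body weight, expressed relative to the saline-treated group.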

The subject of data set [5] is Mus musculus. Briefly: Toxicity in BALB/c mouse assessed as effect on kidney weight at 0.5 to 14.8 mg/kg, ip administered twice a week for 3 weeks measured after 72 hrs of last dose. In kind it is organism-based. Details: dose 0.5-14.8 mg/kg, route intraperitoneal. As to conditions: in vivo. A digest of the protocol: as §1
Data set [6] concerns Mus musculus. Description: Toxicity in BALB/c mouse assessed as effect on body weight at 0.5 to 14.8 mg/kg, ip administered twice a week for 3 weeks measured after 72 hrs of last dose. In kind it is organism-based. Details: dose 0.5-14.8 mg/kg, route intraperitoneal. The following applies: in vivo. The method in brief: as §1
Another data set concerns Nucleic Acid. Description: Binding affinity to mouse PTEN mRNA assessed as melting temperature at 4 uM by thermal denaturation assay. In kind it is nucleic-acid assay. The method in brief:
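Duplex with complementary length-matched RNA; UV absorbance versus temperature curves in 100 mM Na+, 10 mM phosphate, 0.1 mM EDTA, 4 μM each strand. Tm is the average of two experiments.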

Data set [7] deals with Mus musculus. Briefly: Reduction in PTEN mRNA expression in BALB/c mouse liver at 37 mg/kg, ip administered once a week for 3 weeks measured after 72 hrs of last dose by RT-PCR analysis. Details: dose 37 mg/kg. In kind it is functional, organism-based.

The structures appear in SMILES notation. The source made the active and inactive calls. The calls are words filed in the database; no cut-off is given here.

The values that follow come from ChEMBL document CHEMBL1156266, “Antisense oligonucleotides containing conformationally constrained 2',4'-(N-methoxy)aminomethylene and 2',4'-aminooxymethylene and 2'-O,4'-C-aminomethylene bridged nucleoside analogues show improved potency in animal models” (J Med Chem, 2010).

A word on the IC50: it is the concentration that inhibits the measured activity by half. The low end stands for higher potency, the high end for lower potency. In general, ED50 refers to the dose that gives a 50% effect, or the effect in half of the subjects. Read a high ED50 as weaker potency. By Tm is commonly meant the temperature at which the thermal transition is half complete. With `Cc1cn([C@@H]2O[C@]3(CO)CON(C)[C@@H]2[C@@H]3OP(O)(=S)OC[C@]23CON(C)[C@@H]([C@H](n4cc(C)c(=O)[nH]c4=O)O2)[C@@H]3OP(O)(=S)OC[C@H]2O[C@@H](n3cc(C)c(=O)[nH]c3=O)C[C@@H]2OP(O)(=S)OC[C@H]2O[C@@H](n3cnc4c(N)ncnc43)[C@H](O)[C@@H]2OP(O)(=S)OC[C@H]2O[C@@H](n3cnc4c(=O)[nH]c(N)nc43)[C@H](O)[C@@H]2OP(O)(=S)OC[C@H]2O[C@@H](n3ccc(N)nc3=O)[C@H](O)[C@@H]2OP(O)(=S)OC[C@H]2O[C@@H](n3cnc4c(N)ncnc43)[C@H](O)[C@@H]2OP(O)(=S)OC[C@H]2O[C@@H](n3ccc(N)nc3=O)[C@H](O)[C@@H]2OP(O)(=S)OC[C@H]2O[C@@H](n3cc(C)c(=O)[nH]c3=O)C[C@@H]2OP(O)(=S)OC[C@H]2O[C@@H](n3cnc4c(=O)[nH]c(N)nc43)[C@H](O)[C@@H]2OP(O)(=S)OC[C@H]2O[C@@H](n3cnc4c(=O)[nH]c(N)nc43)[C@H](O)[C@@H]2OP(O)(=S)OC[C@H]2O[C@@H](n3ccc(N)nc3=O)[C@H](O)[C@@H]2OP(O)(=S)OC[C@]23CON(C)[C@@H]([C@H](n4cc(C)c(N)nc4=O)O2)[C@@H]3OP(O)(=S)OC[C@]23CON(C)[C@@H]([C@H](n4cc(C)c(=O)[nH]c4=O)O2)[C@@H]3O)c(=O)nc1N` (stereo not given in full), the Activity result in the data set on Mus musculus [1] is “Non-toxic”; in data set [2], “Dose-dependent effect”; in the data set on Mus musculus [3], “Dose-dependent effect”; in the data set on Mus musculus [4] it was “Non-toxic”; in the data set with Mus musculus [5] it was “Non-toxic”; in the data set with Mus musculus [6] it was “Non-toxic”. Moreover, the IC50 in data set [2] is 3.4 nM. Besides, the median effective dose (ED50) with Mus musculus [3] came to 11 mg/kg. Also, in the data set with Nucleic Acid, the Tm stood at 55.4 °C.
Take `Cc1cn([C@H]2C[C@H](OP(O)(=S)OC[C@H]3O[C@@H](n4cnc5c(=O)[nH]c(N)nc54)[C@H](O)[C@@H]3OP(O)(=S)OC[C@H]3O[C@@H](n4cnc5c(=O)[nH]c(N)nc54)[C@H](O)[C@@H]3OP(O)(=S)OC[C@H]3O[C@@H](n4ccc(N)nc4=O)[C@H](O)[C@@H]3OP(O)(=S)OC[C@H]3O[C@@H](n4ccc(N)nc4=O)[C@H](O)[C@@H]3OP(O)(=S)OC[C@H]3O[C@@H](n4cc(C)c(=O)[nH]c4=O)C[C@@H]3O)[C@@H](COP(O)(=S)O[C@H]3[C@@H](O)[C@H](n4ccc(N)nc4=O)O[C@@H]3COP(O)(=S)O[C@H]3[C@@H](O)[C@H](n4cnc5c(N)ncnc54)O[C@@H]3COP(O)(=S)O[C@H]3[C@@H](O)[C@H](n4ccc(N)nc4=O)O[C@@H]3COP(O)(=S)O[C@H]3[C@@H](O)[C@H](n4cnc5c(=O)[nH]c(N)nc54)O[C@@H]3COP(O)(=S)O[C@H]3[C@@H](O)[C@H](n4cnc5c(N)ncnc54)O[C@@H]3COP(O)(=S)O[C@H]3C[C@H](n4cc(C)c(=O)[nH]c4=O)O[C@@H]3COP(O)(=S)O[C@H]3C[C@H](n4cc(C)c(=O)[nH]c4=O)O[C@@H]3COP(O)(=S)O[C@H]3[C@@H](O)[C@H](n4ccc(N)nc4=O)O[C@@H]3CO)O2)c(=O)[nH]c1=O` (stereo not given in full): the midpoint of thermal melting (Tm) in the data set on Nucleic Acid stood at 48.5 °C.
Take `COCCO[C@@H]1[C@H](O)[C@@H](COP(O)(=S)O[C@H]2[C@@H](OCCOC)[C@H](n3ccc(N)nc3=O)O[C@@H]2COP(O)(=S)O[C@H]2[C@@H](O)[C@H](n3ccc(N)nc3=O)O[C@@H]2COP(O)(=S)O[C@H]2[C@@H](O)[C@H](n3cnc4c(=O)[nH]c(N)nc43)O[C@@H]2COP(O)(=S)O[C@H]2[C@@H](O)[C@H](n3cnc4c(=O)[nH]c(N)nc43)O[C@@H]2COP(O)(=S)O[C@H]2C[C@H](n3cc(C)c(=O)[nH]c3=O)O[C@@H]2COP(O)(=S)O[C@H]2[C@@H](O)[C@H](n3ccc(N)nc3=O)O[C@@H]2COP(O)(=S)O[C@H]2[C@@H](O)[C@H](n3cnc4c(N)ncnc43)O[C@@H]2COP(O)(=S)O[C@H]2[C@@H](O)[C@H](n3ccc(N)nc3=O)O[C@@H]2COP(O)(=S)O[C@H]2[C@@H](O)[C@H](n3cnc4c(=O)[nH]c(N)nc43)O[C@@H]2COP(O)(=S)O[C@H]2[C@@H](O)[C@H](n3cnc4c(N)ncnc43)O[C@@H]2COP(O)(=S)O[C@H]2C[C@H](n3cc(C)c(=O)[nH]c3=O)O[C@@H]2COP(O)(=S)O[C@H]2[C@@H](OCCOC)[C@H](n3ccc(=O)[nH]c3=O)O[C@@H]2COP(O)(=S)O[C@H]2[C@@H](OCCOC)[C@H](n3ccc(N)nc3=O)O[C@@H]2CO)O[C@H]1n1ccc(=O)[nH]c1=O` (stereo not given in full): in data set [2], the Activity entry is “Dose-dependent effect” and inhibition was half-maximal at 34.7 nM (IC50). Also, the 50% effective dose (ED50) with Mus musculus [3] was > 45 mg/kg. Also, the midpoint of thermal melting (Tm) in the data set with Nucleic Acid stood at 51.3 °C.
`Cc1cn([C@H]2C[C@H](OP(O)(=S)OC[C@H]3O[C@@H](n4cnc5c(=O)[nH]c(N)nc54)[C@H](O)[C@@H]3OP(O)(=S)OC[C@H]3O[C@@H](n4cnc5c(=O)[nH]c(N)nc54)[C@H](O)[C@@H]3OP(O)(=S)OC[C@H]3O[C@@H](n4ccc(N)nc4=O)[C@H](O)[C@@H]3OP(O)(=S)OC[C@]34CO[C@@H]([C@H](n5ccc(N)nc5=O)O3)[C@@H]4OP(O)(=S)OC[C@]34CO[C@@H]([C@H](n5ccc(=O)[nH]c5=O)O3)[C@@H]4O)[C@@H](COP(O)(=S)O[C@H]3[C@@H](O)[C@H](n4ccc(N)nc4=O)O[C@@H]3COP(O)(=S)O[C@H]3[C@@H](O)[C@H](n4cnc5c(N)ncnc54)O[C@@H]3COP(O)(=S)O[C@H]3[C@@H](O)[C@H](n4ccc(N)nc4=O)O[C@@H]3COP(O)(=S)O[C@H]3[C@@H](O)[C@H](n4cnc5c(=O)[nH]c(N)nc54)O[C@@H]3COP(O)(=S)O[C@H]3[C@@H](O)[C@H](n4cnc5c(N)ncnc54)O[C@@H]3COP(O)(=S)O[C@H]3C[C@H](n4cc(C)c(=O)[nH]c4=O)O[C@@H]3COP(O)(=S)O[C@H]3[C@H]4OC[C@@]3(COP(O)(=S)O[C@H]3[C@H]5OC[C@@]3(CO)O[C@H]5n3ccc(N)nc3=O)O[C@H]4n3ccc(=O)[nH]c3=O)O2)c(=O)[nH]c1=O` (stereo not given in full): in the data set with Nucleic Acid, the Tm worked out at 58 °C.
As for `Cc1cn([C@@H]2O[C@]3(CO)CNO[C@@H]2[C@@H]3OP(O)(=S)OC[C@]23CNO[C@@H]([C@H](n4cc(C)c(=O)[nH]c4=O)O2)[C@@H]3OP(O)(=S)OC[C@H]2O[C@@H](n3cc(C)c(=O)[nH]c3=O)C[C@@H]2OP(O)(=S)OC[C@H]2O[C@@H](n3cnc4c(N)ncnc43)[C@H](O)[C@@H]2OP(O)(=S)OC[C@H]2O[C@@H](n3cnc4c(=O)[nH]c(N)nc43)[C@H](O)[C@@H]2OP(O)(=S)OC[C@H]2O[C@@H](n3ccc(N)nc3=O)[C@H](O)[C@@H]2OP(O)(=S)OC[C@H]2O[C@@H](n3cnc4c(N)ncnc43)[C@H](O)[C@@H]2OP(O)(=S)OC[C@H]2O[C@@H](n3ccc(N)nc3=O)[C@H](O)[C@@H]2OP(O)(=S)OC[C@H]2O[C@@H](n3cc(C)c(=O)[nH]c3=O)C[C@@H]2OP(O)(=S)OC[C@H]2O[C@@H](n3cnc4c(=O)[nH]c(N)nc43)[C@H](O)[C@@H]2OP(O)(=S)OC[C@H]2O[C@@H](n3cnc4c(=O)[nH]c(N)nc43)[C@H](O)[C@@H]2OP(O)(=S)OC[C@H]2O[C@@H](n3ccc(N)nc3=O)[C@H](O)[C@@H]2OP(O)(=S)OC[C@]23CNO[C@@H]([C@H](n4cc(C)c(N)nc4=O)O2)[C@@H]3OP(O)(=S)OC[C@]23CNO[C@@H]([C@H](n4cc(C)c(=O)[nH]c4=O)O2)[C@@H]3O)c(=O)nc1N` (stereo not given in full), in data set [2], the Activity entry is “Dose-dependent effect” and the half-maximal inhibitory concentration (IC50) came to 3.2 nM. Moreover, in the data set on Mus musculus [3], the ED50 was > 37 mg/kg. Further, the result with Mus musculus [7] was inactive. The Tm with Nucleic Acid amounted to 57.7 °C.
